Laboratory results published in ChEMBL document CHEMBL1141604, “Benzenesulfonamide indole inhibitors of cytosolic phospholipase A2alpha: optimization of in vitro potency and rat pharmacokinetics for oral efficacy” (Bioorg Med Chem, 2008).

Key:
[1] = Inhibition of human cPLA2-alpha assessed as cleavage of 7-hydroxycoumarinyl-gamma-linolenate
Summary of the method: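 Substrate 90 µM GLU with 120 µM DTPC. Compounds in DMSO tested in duplicate. Fluorescence (ex 355/em 460 nm) read every 4 min for 84 min; inhibition from slope. IC50 averaged from at least two independent runs.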

[2] = Oral bioavailability in Sprague-Dawley rat at 25 mg/kg administered through MC/TW formulation; type: ADME, organism-based; details: in vivo
Summary of the method: (§1)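 Overnight-fasted male Sprague-Dawley rats (n = 3) gavaged in MC/TW or Phosal vehicle; compound at 37.5 mg/mL, diluted with water, dosed at 4 mL/kg. Jugular blood taken over 24 h; plasma analysed by LC/MS/MS. F calculated as the dose-normalized oral/iv AUC ratio, iv reference 2 mg/kg.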

[3] = Inhibition of cPLA2-alpha in Sprague-Dawley rat whole blood assay in presence of A23187; type: tissue-based
Summary of the method: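 Heparinized blood from male Sprague-Dawley rats, taken by cardiac puncture. Preincubated 15 min at 37 °C with compound in DMSO, then stimulated 10 min at 37 °C with 5 µM A23187 (final). Stopped with 20 mM EDTA; plasma precipitated with cold methanol at −80 °C. TXB2 measured by immunoassay; IC50 values averaged from at least two independent runs.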

[4] = Clearance in Sprague-Dawley rat at 2 mg/kg, iv; type: ADME, organism-based; design: dose 2 mg/kg, route intravenous; details: in vivo
Summary of the method: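 Male Sprague-Dawley rats, 200–300 g, n = 3, given a single 2 mg/kg tail-vein bolus in 50% PEG-400/50% DMSO. Blood drawn via jugular cannula over 24 h and plasma acidified with HCl. Plasma levels measured by LC/MS/MS after acetonitrile precipitation with internal standard; quantitation limit 5 ng/mL. Clearance from non-compartmental analysis.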

[5] = Oral bioavailability in Beagle dog at 50 mg/kg administered through Phosal formulation; type: ADME, organism-based, Canis lupus familiaris; details: in vivo
Summary of the method: (§2)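 Fasted male Beagle dogs (n = 3) dosed orally in MC/TW or Phosal formulation, volume 4 or 6 mL/kg. Saphenous plasma collected over 24 h and measured by LC/MS/MS. F calculated as the dose-normalized oral/iv AUC ratio against 2 mg/kg iv.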

[6] = Clearance in Beagle dog at 2 mg/kg, iv; type: ADME, organism-based, Canis lupus familiaris; design: dose 2 mg/kg, route intravenous; details: in vivo
Summary of the method: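 Male Beagle dogs, 8.5–13.0 kg, n = 3, fasted overnight, given 2 mg/kg iv in 20% DMSO/80% PEG-200. Saphenous blood sampled over 24 h and plasma acidified to about pH 4. Analysed by LC/MS/MS with internal standard. Clearance by non-compartmental methods.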

[7] = Oral bioavailability in Beagle dog at 50 mg/kg administered through MC/TW formulation; type: ADME, organism-based, Canis lupus familiaris; details: in vivo; summary of the method: as §2
[8] = Oral bioavailability in Sprague-Dawley rat at 25 mg/kg administered through Phosal formulation; type: ADME, organism-based; details: in vivo; summary of the method: as §1
[9] = Oral bioavailability in Sprague-Dawley rat at 5 mg/kg administered through MC/TW formulation; type: ADME, organism-based; details: in vivo; summary of the method: as §1
[10] = Oral bioavailability in Sprague-Dawley rat at 10 mg/kg administered through Phosal formulation; type: ADME, organism-based; details: in vivo

| IC50 [1] | bioavailability [2] | IC50 [3] | clearance [4] | bioavailability [5] | clearance [6] | bioavailability [7] | bioavailability [8] | bioavailability [9] | bioavailability [10] | Compound |
| --- | --- | --- | --- | --- | --- | --- | --- | --- | --- | --- |
| 600 nM | 6% | 150 nM | 28 mL/min/kg |  |  |  |  |  |  | O=C(O)c1ccc(OCCc2c(CCNS(=O)(=O)c3ccccc3F)n(C(c3ccccc3)c3ccccc3)c3ccc(Cl)cc23)cc1 |
| 260 nM | 2.9% | 210 nM | 16.3 mL/min/kg |  |  |  |  |  |  | O=C(O)c1ccc(OCCc2c(CCNS(=O)(=O)c3c(Cl)cccc3Cl)n(C(c3ccccc3)c3ccccc3)c3ccc(Cl)cc23)cc1 |
| 100 nM | 7.8% | 200 nM | 10.7 mL/min/kg |  |  |  |  |  |  | COc1ccccc1S(=O)(=O)NCCc1c(CCCc2ccc(C(=O)O)cc2)c2cc(Cl)ccc2n1C(c1ccccc1)c1ccccc1 |
| 180 nM | < 0.1% | 60 nM | 18.6 mL/min/kg |  |  |  |  |  |  | COc1ccccc1S(=O)(=O)NCCc1c(CCOc2ccc(C(=O)O)cc2)c2cc(Cl)ccc2n1C(c1ccccc1)c1ccccc1 |
| 110 nM | < 0.1% | 150 nM | 4.5 mL/min/kg |  |  |  |  |  |  | O=C(O)c1ccc(OCCc2c(CCNS(=O)(=O)c3ccccc3-c3ccccc3)n(C(c3ccccc3)c3ccccc3)c3ccc(Cl)cc23)cc1 |
| 180 nM | 3% | 150 nM | 15.3 mL/min/kg |  |  |  |  |  |  | O=C(O)c1ccc(OCCc2c(CCNS(=O)(=O)c3c(F)cccc3C(F)(F)F)n(C(c3ccccc3)c3ccccc3)c3ccc(Cl)cc23)cc1 |
| 14 nM | 1% | 30 nM | 4 mL/min/kg | 1.5% | 0.6 mL/min/kg | 0.08% | 3.5% |  |  | Cc1cccc(C)c1CS(=O)(=O)NCCc1c(CCCc2ccc(C(=O)O)cc2)c2cc(Cl)ccc2n1C(c1ccccc1)c1ccccc1 |
| 40 nM | 0.4% | 60 nM | 2.3 mL/min/kg |  |  |  |  |  |  | O=C(O)c1ccc(CCCc2c(CCNS(=O)(=O)c3ccccc3-c3ccccc3)n(C(c3ccccc3)c3ccccc3)c3ccc(Cl)cc23)cc1 |
| 110 nM | 3.9% | 120 nM |  |  |  |  |  |  |  | O=C(O)c1ccc(OCCc2c(CCNS(=O)(=O)Cc3ccccc3)n(C(c3ccccc3)c3ccccc3)c3ccc(Cl)cc23)cc1 |
| 180 nM |  | 220 nM |  |  |  |  |  |  |  | O=C(O)c1ccc(CCCc2c(CCNS(=O)(=O)c3cccc(-c4ccccc4)c3)n(C(c3ccccc3)c3ccccc3)c3ccc(Cl)cc23)cc1 |
| 60 nM | 3.8% | 100 nM | 8.5 mL/min/kg |  |  |  |  |  |  | O=C(O)c1ccc(CCCc2c(CCNS(=O)(=O)c3c(Cl)cccc3Cl)n(C(c3ccccc3)c3ccccc3)c3ccc(Cl)cc23)cc1 |
| 350 nM | 15.4% | 360 nM | 12.4 mL/min/kg |  |  |  |  |  |  | O=C(O)c1ccc(OCCc2c(CCNS(=O)(=O)c3ccccc3OC(F)(F)F)n(C(c3ccccc3)c3ccccc3)c3ccc(Cl)cc23)cc1 |
| 40 nM | 1% | 70 nM |  |  |  |  | 6% |  |  | O=C(O)c1ccc(CCCc2c(CCNS(=O)(=O)Cc3ccc(Cl)c(Cl)c3)n(C(c3ccccc3)c3ccccc3)c3ccc(Cl)cc23)cc1 [EFIPLADIB] |
| 100 nM | 6% | 95 nM | 6.1 mL/min/kg |  |  |  |  |  |  | Cc1cccc(C)c1S(=O)(=O)NCCc1c(CCOc2ccc(C(=O)O)cc2)c2cc(Cl)ccc2n1C(c1ccccc1)c1ccccc1 |
| 100 nM | 1.9% | 120 nM | 6.5 mL/min/kg |  |  |  |  |  |  | O=C(O)c1ccc(CCCc2c(CCNS(=O)(=O)c3ccccc3Br)n(C(c3ccccc3)c3ccccc3)c3ccc(Cl)cc23)cc1 |
| 570 nM |  | 600 nM |  |  |  |  |  |  |  | O=C(O)c1ccc(OCCc2c(CCNS(=O)(=O)c3cccc(-c4ccccc4)c3)n(C(c3ccccc3)c3ccccc3)c3ccc(Cl)cc23)cc1 |
| 90 nM | 8.6% | 95 nM | 10.3 mL/min/kg |  |  |  |  |  |  | Cc1ccccc1S(=O)(=O)NCCc1c(CCCc2ccc(C(=O)O)cc2)c2cc(Cl)ccc2n1C(c1ccccc1)c1ccccc1 |
| 400 nM | 39% | 550 nM | 31 mL/min/kg |  |  |  |  |  |  | O=C(O)c1ccc(OCCc2c(CCNS(=O)(=O)c3ccccc3Cl)n(C(c3ccccc3)c3ccccc3)c3ccc(Cl)cc23)cc1 |
| 340 nM |  | 160 nM | 61 mL/min/kg |  |  |  |  |  |  | Cc1ccccc1S(=O)(=O)NCCc1c(CCOc2ccc(C(=O)O)cc2)c2cc(Cl)ccc2n1C(c1ccccc1)c1ccccc1 |
| 520 nM | < 0.2% | 320 nM | 3.1 mL/min/kg |  |  |  |  |  |  | O=C(O)c1ccc(OCCc2c(CCNS(=O)(=O)c3ccccc3Br)n(C(c3ccccc3)c3ccccc3)c3ccc(Cl)cc23)cc1 |
| 40 nM |  | 80 nM | 13 mL/min/kg |  |  |  |  | 3.8% | 7.2% | O=C(O)c1ccc(CCCc2c(CCNS(=O)(=O)Cc3ccccc3)n(C(c3ccccc3)c3ccccc3)c3ccc(Cl)cc23)cc1 |
| 47 nM | 1.3% | 75 nM | 10.5 mL/min/kg |  |  |  |  |  |  | Cc1cccc(C)c1S(=O)(=O)NCCc1c(CCCc2ccc(C(=O)O)cc2)c2cc(Cl)ccc2n1C(c1ccccc1)c1ccccc1 |
| 100 nM | 4.6% | 200 nM | 5.2 mL/min/kg |  |  |  |  |  |  | O=C(O)c1ccc(CCCc2c(CCNS(=O)(=O)c3ccccc3OC(F)(F)F)n(C(c3ccccc3)c3ccccc3)c3ccc(Cl)cc23)cc1 |
| 190 nM | 4% | 220 nM | 8.8 mL/min/kg |  |  |  |  |  |  | O=C(O)c1ccc(CCCc2c(CCNS(=O)(=O)c3ccccc3F)n(C(c3ccccc3)c3ccccc3)c3ccc(Cl)cc23)cc1 |
| 100 nM | 13.7% | 200 nM | 9.4 mL/min/kg |  |  |  |  |  |  | O=C(O)c1ccc(CCCc2c(CCNS(=O)(=O)c3ccccc3Cl)n(C(c3ccccc3)c3ccccc3)c3ccc(Cl)cc23)cc1 |
|  | 6% | 160 nM |  |  |  |  |  |  |  | O=C(O)c1ccc(OCCc2c(CCNS(=O)(=O)Cc3ccc(Cl)c(Cl)c3)n(C(c3ccccc3)c3ccccc3)c3ccc(Cl)cc23)cc1 [ECOPLADIB] |
| 3000 nM |  | 1000 nM | 73 mL/min/kg |  |  |  |  |  |  | O=C(O)c1ccc(OCCc2c(CCNS(=O)(=O)c3ccccc3)n(C(c3ccccc3)c3ccccc3)c3ccc(Cl)cc23)cc1 |
